Measurements as given in ChEMBL document CHEMBL3994579, “Synthesis and antibacterial activity of novel 3-O-descladinosylazithromycin derivatives” (2017).
Values after ≈ are worked out from the molar mass of the structure shown.

Legend:
Format in all cases: functional
[1] = system: Staphylococcus epidermidis; assay: Antibacterial activity against penicillin-resistant Staphylococcus epidermidis clinical isolate by broth microdilution method
In short: (§1)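 Broth microdilution per NCCL recommendation, read as minimal inhibitory concentration, run alongside azithromycin and clarithromycin references. Strains: S. pneumoniae B1 (erythromycin-resistant, ermB), A22072 (erythromycin-resistant, mefA), AB11 (erythromycin-resistant, erm and mef); S. aureus ATCC29213 ([…]); S. epidermidis clinical isolate (penicillin-resistant, not characterized).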

Escherichia coli = assay: Antibacterial activity against penicillin-susceptible Escherichia coli ATCC 25922 by broth microdilution method
In short: (§2)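 MICs were determined in vitro by broth microdilution following the NCCL-recommended method. Azithromycin and clarithromycin were run alongside as reference antibiotics on the same strain panel.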

Streptococcus pyogenes [2] = assay: Antibacterial activity against erythromycin-resistant Streptococcus pyogenes R1 clinical isolate by broth microdilution method
Streptococcus pneumoniae [3] = assay: Antibacterial activity against erythromycin-resistant Streptococcus pneumoniae AB11 expressing ermB/mefA genes by broth microdilution method; in short: as §1
Bacillus subtilis = assay: Antibacterial activity against erythromycin/penicillin-susceptible Bacillus subtilis ATCC 9372 by broth microdilution method; in short: as §2
Pseudomonas aeruginosa = assay: Antibacterial activity against penicillin-susceptible Pseudomonas aeruginosa ATCC 27853 by broth microdilution method; in short: as §2
Staphylococcus aureus [4] = assay: Antibacterial activity against erythromycin-susceptible Staphylococcus aureus ATCC 25923 by broth microdilution method; in short: as §2
Streptococcus pyogenes [5] = assay: Antibacterial activity against erythromycin-susceptible Streptococcus pyogenes clinical isolate by broth microdilution method; in short: as §2
Streptococcus pneumoniae [6] = assay: Antibacterial activity against erythromycin-resistant Streptococcus pneumoniae A22072 expressing mefA gene by broth microdilution method; in short: as §1
Streptococcus pneumoniae [7] = assay: Antibacterial activity against erythromycin-resistant Streptococcus pneumoniae B1 expressing ermB gene by broth microdilution method; in short: as §1
Staphylococcus aureus [8] = assay: Antibacterial activity against […] Staphylococcus aureus ATCC 29213 by broth microdilution method; in short: as §1
Streptococcus pneumoniae [9] = assay: Potency index, ratio of azithromycin MIC to test compound MIC for erythromycin-resistant Streptococcus pneumoniae AB11 expressing ermB/mefA genes
Streptococcus pneumoniae [10] = assay: Potency index, ratio of clarithromycin MIC to test compound MIC for erythromycin-resistant Streptococcus pneumoniae AB11 expressing ermB/mefA genes

CC[C@H]1OC(=O)[C@H](C)[C@@H](O[C@H]2C[C@@](C)(OC)[C@@H](O)[C@H](C)O2)[C@H](C)[C@@H](O[C@@H]2O[C@H](C)C[C@H](N(C)C)[C@H]2O)[C@](C)(OC)C[C@@H](C)C(=O)[C@H](C)[C@@H](O)[C@]1(C)O [CLARITHROMYCIN]
MIC [1]: 0.25 µg/mL (≈ 0.334 µM) | MIC (Escherichia coli): 32 µg/mL (≈ 42.8 µM) | MIC (Streptococcus pyogenes [2]): 256 µg/mL (≈ 342 µM) | MIC (Streptococcus pneumoniae [3]): 128 µg/mL (≈ 171 µM) | MIC (Bacillus subtilis): 0.25 µg/mL (≈ 0.334 µM) | MIC (Pseudomonas aeruginosa): 64 µg/mL (≈ 85.6 µM) | MIC (Staphylococcus aureus [4]): 0.25 µg/mL (≈ 0.334 µM) | MIC (Streptococcus pyogenes [5]): 0.03 µg/mL (≈ 0.0401 µM) | MIC (Streptococcus pneumoniae [6]): 2 µg/mL (≈ 2.67 µM) | MIC (Streptococcus pneumoniae [7]): 256 µg/mL (≈ 342 µM) | MIC (Staphylococcus aureus [8]): 32 µg/mL (≈ 42.8 µM)

CC[C@H]1OC(=O)[C@H](C)[C@@H](OC(=O)Nc2ccc(C(F)(F)F)cc2)[C@H](C)[C@@H](O[C@@H]2O[C@H](C)C[C@H](N(C)C)[C@H]2O)[C@](C)(O)C[C@@H](C)CN(C)[C@H](C)[C@H]2OC(=O)O[C@@]21C
MIC [1]: 0.25 µg/mL (≈ 0.311 µM) | MIC (Escherichia coli): 128 µg/mL (≈ 159 µM) | MIC (Streptococcus pyogenes [2]): 64 µg/mL (≈ 79.6 µM) | MIC (Streptococcus pneumoniae [3]): 4 µg/mL (≈ 4.98 µM) | MIC (Bacillus subtilis): 32 µg/mL (≈ 39.8 µM) | MIC (Pseudomonas aeruginosa): 128 µg/mL (≈ 159 µM) | MIC (Staphylococcus aureus [4]): 16 µg/mL (≈ 19.9 µM) | MIC (Streptococcus pyogenes [5]): 1 µg/mL (≈ 1.24 µM) | MIC (Streptococcus pneumoniae [6]): 4 µg/mL (≈ 4.98 µM) | MIC (Streptococcus pneumoniae [7]): 32 µg/mL (≈ 39.8 µM) | MIC (Staphylococcus aureus [8]): 128 µg/mL (≈ 159 µM)

CC[C@H]1OC(=O)[C@H](C)[C@@H](OC(=O)Nc2ccccc2F)[C@H](C)[C@@H](O[C@@H]2O[C@H](C)C[C@H](N(C)C)[C@H]2OC(C)=O)[C@](C)(O)C[C@@H](C)CN(C)[C@H](C)[C@H]2OC(=O)O[C@@]21C
MIC [1]: 64 µg/mL (≈ 80.4 µM) | MIC (Escherichia coli): 64 µg/mL (≈ 80.4 µM) | MIC (Streptococcus pyogenes [2]): 128 µg/mL (≈ 161 µM) | MIC (Streptococcus pneumoniae [3]): 32 µg/mL (≈ 40.2 µM) | MIC (Bacillus subtilis): 32 µg/mL (≈ 40.2 µM) | MIC (Pseudomonas aeruginosa): 128 µg/mL (≈ 161 µM) | MIC (Staphylococcus aureus [4]): 32 µg/mL (≈ 40.2 µM) | MIC (Streptococcus pyogenes [5]): 4 µg/mL (≈ 5.03 µM) | MIC (Streptococcus pneumoniae [6]): 8 µg/mL (≈ 10.1 µM) | MIC (Streptococcus pneumoniae [7]): 128 µg/mL (≈ 161 µM) | MIC (Staphylococcus aureus [8]): 64 µg/mL (≈ 80.4 µM)

CC[C@H]1OC(=O)[C@H](C)[C@@H](OC(=O)Nc2ccccc2C)[C@H](C)[C@@H](O[C@@H]2O[C@H](C)C[C@H](N(C)C)[C@H]2O)[C@](C)(O)C[C@@H](C)CN(C)[C@H](C)[C@H]2OC(=O)O[C@@]21C
MIC [1]: 4 µg/mL (≈ 5.33 µM) | Ratio (Streptococcus pneumoniae [9]): 256 | MIC (Escherichia coli): 64 µg/mL (≈ 85.3 µM) | MIC (Streptococcus pyogenes [2]): 32 µg/mL (≈ 42.7 µM) | MIC (Streptococcus pneumoniae [3]): 1 µg/mL (≈ 1.33 µM) | MIC (Bacillus subtilis): 2 µg/mL (≈ 2.67 µM) | MIC (Pseudomonas aeruginosa): 64 µg/mL (≈ 85.3 µM) | MIC (Staphylococcus aureus [4]): 4 µg/mL (≈ 5.33 µM) | MIC (Streptococcus pyogenes [5]): 0.5 µg/mL (≈ 0.667 µM) | MIC (Streptococcus pneumoniae [6]): 4 µg/mL (≈ 5.33 µM) | MIC (Streptococcus pneumoniae [7]): 32 µg/mL (≈ 42.7 µM) | Ratio (Streptococcus pneumoniae [10]): 128 | MIC (Staphylococcus aureus [8]): 32 µg/mL (≈ 42.7 µM)

CC[C@H]1OC(=O)[C@H](C)[C@@H](OC(=O)Nc2ccccc2Cl)[C@H](C)[C@@H](O[C@@H]2O[C@H](C)C[C@H](N(C)C)[C@H]2O)[C@](C)(O)C[C@@H](C)CN(C)[C@H](C)[C@H]2OC(=O)O[C@@]21C
MIC [1]: 64 µg/mL (≈ 83.1 µM) | MIC (Escherichia coli): 128 µg/mL (≈ 166 µM) | MIC (Streptococcus pyogenes [2]): 128 µg/mL (≈ 166 µM) | MIC (Streptococcus pneumoniae [3]): 4 µg/mL (≈ 5.19 µM) | MIC (Bacillus subtilis): 8 µg/mL (≈ 10.4 µM) | MIC (Pseudomonas aeruginosa): 128 µg/mL (≈ 166 µM) | MIC (Staphylococcus aureus [4]): 8 µg/mL (≈ 10.4 µM) | MIC (Streptococcus pyogenes [5]): 0.125 µg/mL (≈ 0.162 µM) | MIC (Streptococcus pneumoniae [6]): 1 µg/mL (≈ 1.3 µM) | MIC (Streptococcus pneumoniae [7]): 64 µg/mL (≈ 83.1 µM) | MIC (Staphylococcus aureus [8]): 64 µg/mL (≈ 83.1 µM)

CC[C@H]1OC(=O)[C@H](C)[C@@H](OC(=O)Nc2ccccc2F)[C@H](C)[C@@H](O[C@@H]2O[C@H](C)C[C@H](N(C)C)[C@H]2O)[C@](C)(O)C[C@@H](C)CN(C)[C@H](C)[C@H]2OC(=O)O[C@@]21C
MIC [1]: 4 µg/mL (≈ 5.31 µM) | MIC (Escherichia coli): 64 µg/mL (≈ 84.9 µM) | MIC (Streptococcus pyogenes [2]): 64 µg/mL (≈ 84.9 µM) | MIC (Streptococcus pneumoniae [3]): 16 µg/mL (≈ 21.2 µM) | MIC (Bacillus subtilis): 32 µg/mL (≈ 42.4 µM) | MIC (Pseudomonas aeruginosa): 64 µg/mL (≈ 84.9 µM) | MIC (Staphylococcus aureus [4]): 8 µg/mL (≈ 10.6 µM) | MIC (Streptococcus pyogenes [5]): 0.5 µg/mL (≈ 0.663 µM) | MIC (Streptococcus pneumoniae [6]): 16 µg/mL (≈ 21.2 µM) | MIC (Streptococcus pneumoniae [7]): 64 µg/mL (≈ 84.9 µM) | MIC (Staphylococcus aureus [8]): 64 µg/mL (≈ 84.9 µM)

CC[C@H]1OC(=O)[C@H](C)[C@@H](OC(=O)Nc2cccc(F)c2)[C@H](C)[C@@H](O[C@@H]2O[C@H](C)C[C@H](N(C)C)[C@H]2O)[C@](C)(O)C[C@@H](C)CN(C)[C@H](C)[C@H]2OC(=O)O[C@@]21C
MIC [1]: 64 µg/mL (≈ 84.9 µM) | MIC (Escherichia coli): 128 µg/mL (≈ 170 µM) | MIC (Streptococcus pyogenes [2]): 128 µg/mL (≈ 170 µM) | MIC (Streptococcus pneumoniae [3]): 32 µg/mL (≈ 42.4 µM) | MIC (Bacillus subtilis): 128 µg/mL (≈ 170 µM) | MIC (Pseudomonas aeruginosa): 128 µg/mL (≈ 170 µM) | MIC (Staphylococcus aureus [4]): 32 µg/mL (≈ 42.4 µM) | MIC (Streptococcus pyogenes [5]): 2 µg/mL (≈ 2.65 µM) | MIC (Streptococcus pneumoniae [6]): 16 µg/mL (≈ 21.2 µM) | MIC (Streptococcus pneumoniae [7]): 64 µg/mL (≈ 84.9 µM) | MIC (Staphylococcus aureus [8]): 128 µg/mL (≈ 170 µM)

CC[C@H]1OC(=O)[C@H](C)[C@@H](O)[C@H](C)[C@@H](O[C@@H]2O[C@H](C)C[C@H](N(C)C)[C@H]2OC(=O)n2ccnc2)[C@](C)(O)C[C@@H](C)CN(C)[C@H](C)[C@H]2OC(=O)O[C@@]21C
MIC [1]: 32 µg/mL (≈ 45 µM) | MIC (Escherichia coli): 64 µg/mL (≈ 90 µM) | MIC (Streptococcus pyogenes [2]): 256 µg/mL (≈ 360 µM) | MIC (Streptococcus pneumoniae [3]): 32 µg/mL (≈ 45 µM) | MIC (Bacillus subtilis): 128 µg/mL (≈ 180 µM) | MIC (Pseudomonas aeruginosa): 64 µg/mL (≈ 90 µM) | MIC (Staphylococcus aureus [4]): 64 µg/mL (≈ 90 µM) | MIC (Streptococcus pyogenes [5]): 8 µg/mL (≈ 11.3 µM) | MIC (Streptococcus pneumoniae [6]): 128 µg/mL (≈ 180 µM) | MIC (Streptococcus pneumoniae [7]): 256 µg/mL (≈ 360 µM) | MIC (Staphylococcus aureus [8]): 128 µg/mL (≈ 180 µM)

CC[C@H]1OC(=O)[C@H](C)[C@@H](OC(=O)Nc2cccc(OC)c2)[C@H](C)[C@@H](O[C@@H]2O[C@H](C)C[C@H](N(C)C)[C@H]2OC(C)=O)[C@](C)(O)C[C@@H](C)CN(C)[C@H](C)[C@H]2OC(=O)O[C@@]21C
MIC [1]: 32 µg/mL (≈ 39.6 µM) | MIC (Escherichia coli): 64 µg/mL (≈ 79.2 µM) | MIC (Streptococcus pyogenes [2]): 128 µg/mL (≈ 158 µM) | MIC (Streptococcus pneumoniae [3]): 32 µg/mL (≈ 39.6 µM) | MIC (Bacillus subtilis): 16 µg/mL (≈ 19.8 µM) | MIC (Pseudomonas aeruginosa): 64 µg/mL (≈ 79.2 µM) | MIC (Staphylococcus aureus [4]): 32 µg/mL (≈ 39.6 µM) | MIC (Streptococcus pyogenes [5]): 2 µg/mL (≈ 2.48 µM) | MIC (Streptococcus pneumoniae [6]): 16 µg/mL (≈ 19.8 µM) | MIC (Streptococcus pneumoniae [7]): 128 µg/mL (≈ 158 µM) | MIC (Staphylococcus aureus [8]): 64 µg/mL (≈ 79.2 µM)
